The source made the active and inactive calls. The calls are words filed in the database; no cut-off is given here.
Assays:
[1] = tested on: Mino; assay: Antiproliferative activity against human Mino cells at 100 uM preincubated for 48 hrs followed by thymidine addition measure after 16 hrs by Thymidine incorporation assay; type: functional, cell-based
How it was run: (§1)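 MCL lines treated 48 h with compound re-added daily, alone or with co-drug (ibrutinib 25 µM where used), then thymidine added for a further 16 h; proliferation read as thymidine incorporation.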

[2] = Half life in HEPES buffer at 80 uM at pH 7.2 by RP-HPLC analysis; type: physicochemical
How it was run: (§2)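 Compound at 80 µM in 20 mM HEPES (pH 7.2 or 2.0) incubated at 37 °C; aliquots analyzed by RP-HPLC at 0, 1, 4, 6, 12, 18 and 24 h to follow methylthioalkyl deprotection and derive half-life.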

[3] = Half life in HEPES buffer at 80 uM at pH 2 by RP-HPLC analysis; type: physicochemical; how it was run: as §2
[4] = AUC (0 to 8 hrs) in Sprague-Dawley rat plasma at 2.5 mg/kg, iv by LC-MS/MS analysis; type: ADME, organism-based; design: time < 8 hr, dose 2.5 mg/kg, route intravenous
How it was run: (§3)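 Female Sprague-Dawley rats (250-274 g, n=3, catheterized femoral/jugular veins) dosed once p.o. by gavage (25 mg/kg) then, after a 3-day washout, i.v. (2.5 mg/kg). Formulation: 10 mg/mL in 0.5% aqueous CMC with 5% DMSO. Serial blood draws to 480 min into K2EDTA; plasma protein-precipitated with acetonitrile plus internal standards; LC-MS/MS (positive MRM); non-compartmental PK; %F from dose-normalized AUC per rat.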

[5] = tested on: Z-138; assay: Drug uptake in human Z138 cells assessed per 5 million cells at 150 uM after 12 hrs by LC-MS/MS analysis; type: ADME, cell-based; conditions: z-138, 12 h
How it was run: (§4)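 Five million MCL cells in RPMI/10% FBS with penicillin, streptomycin and L-glutamine were exposed to compound (150 µM) for 12 h at 37 °C. Cells were washed in cold PBS, extracted in MeOH/NH4OAc (60:40) with 80 fmol internal standards, freeze-thawed three times, then filtered and dried. Residue was taken up in HEPES for LC-MS/MS, quantified against an internal-standard curve.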

[6] = tested on: Granta-519; assay: Drug uptake in human GRANTA-519 cells assessed per 5 million cells at 150 uM after 12 hrs by LC-MS/MS analysis; type: ADME, cell-based; conditions: granta-519, 12 h; how it was run: as §4
[7] = Drug uptake in human Mino cells assessed per 5 million cells at 150 uM after 12 hrs by LC-MS/MS analysis; type: ADME, cell-based; how it was run: as §4
[8] = Clearance in Sprague-Dawley rat at 2.5 mg/kg, iv by LC-MS/MS analysis; type: ADME, organism-based; conditions: Sprague-Dawley, in vivo; how it was run: as §3
[9] = AUC (0 to 8 hrs) in Sprague-Dawley rat plasma at 25 mg/kg, po by LC-MS/MS analysis; type: ADME, organism-based; design: time < 8 hr, dose 25 mg/kg, route oral; how it was run: as §3
[10] = tested on: Rattus norvegicus; assay: AUC (0 to 8 hrs) in Sprague-Dawley rat plasma assessed as 2-amino-7-(2-(4-chlorophenoxy)ethyl)-9-((2R,3R,4S,5R)-3,4-dihydroxy-5-(phosphonooxymethyl)tetrahydrofuran-2-yl)-6-oxo-6,9-dihydro-1H-purin-7-ium at 2.5 mg/kg, iv by LC-MS/MS analysis; type: ADME, organism-based; design: time < 8 hr, dose 2.5 mg/kg, route intravenous; conditions: in vivo; how it was run: as §3
[11] = target: T1, Adenosine 5'-monophosphoramidase HINT1 (Homo sapiens, UniProt P49773); assay: Prodrug activation in human Mino cells assessed as Hint1 mediated 2-amino-7-(2-(4-chlorophenoxy)ethyl)-9-((2R,3R,4S,5R)-3,4-dihydroxy-5-(phosphonooxymethyl)tetrahydrofuran-2-yl)-6-oxo-6,9-dihydro-1H-purin-7-ium formation per 5 million cells at 150 uM after 12 hrs by LC-MS/MS analysis; type: cell-based
How it was run: (§5)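 Mantle cell lymphoma cells (five million) grown in RPMI with 10% FBS, penicillin/streptomycin and L-glutamine at 37 °C, 5% CO2, then exposed to 150 µM compound for 12 h at 37 °C. Washed with ice-cold PBS, pellet extracted in MeOH/NH4OAc (60:40) with 80 fmol internal standards, three liquid-N2 freeze–thaw cycles, filtered, dried, redissolved in 20 mM HEPES pH 7.2. Analysed by LC-MS/MS against a standard curve.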

[12] = Half life in Sprague-Dawley rat at 2.5 mg/kg, iv by LC-MS/MS analysis; type: ADME, organism-based; conditions: in vivo; how it was run: as §3
[13] = target: T1, Adenosine 5'-monophosphoramidase HINT1; assay: Prodrug activation in human Z138 cells assessed as Hint1 mediated 2-amino-7-(2-(4-chlorophenoxy)ethyl)-9-((2R,3R,4S,5R)-3,4-dihydroxy-5-(phosphonooxymethyl)tetrahydrofuran-2-yl)-6-oxo-6,9-dihydro-1H-purin-7-ium formation per 5 million cells at 150 uM after 12 hrs by LC-MS/MS analysis; type: cell-based; how it was run: as §5
[14] = tested on: Plasma; assay: Prodrug activation in Sprague-Dawley rat plasma assessed as 2-amino-7-(2-(4-chlorophenoxy)ethyl)-9-((2R,3R,4S,5R)-3,4-dihydroxy-5-(phosphonooxymethyl)tetrahydrofuran-2-yl)-6-oxo-6,9-dihydro-1H-purin-7-ium level at 2.5 mg/kg, iv measured at 5 mins by LC-MS/MS analysis; type: organism-based; conditions: in vivo; how it was run: as §3
[15] = Oral bioavailability in Sprague-Dawley rat at 25 mg/kg by LC-MS/MS analysis; type: ADME, organism-based; conditions: in vivo; how it was run: as §3
[16] = target: T1, Adenosine 5'-monophosphoramidase HINT1; assay: Prodrug activation in human GRANTA-519 cells assessed as Hint1 mediated 2-amino-7-(2-(4-chlorophenoxy)ethyl)-9-((2R,3R,4S,5R)-3,4-dihydroxy-5-(phosphonooxymethyl)tetrahydrofuran-2-yl)-6-oxo-6,9-dihydro-1H-purin-7-ium formation per 5 million cells at 150 uM after 12 hrs by LC-MS/MS analysis; type: cell-based; how it was run: as §4
[17] = Volume of distribution in Sprague-Dawley rat at 2.5 mg/kg, iv by LC-MS/MS analysis; type: ADME, organism-based; conditions: in vivo
How it was run: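 Female Sprague-Dawley rats (n=3, 250-274 g) with catheters; compound in 0.5% aqueous CMC with 5% DMSO given as a single i.v. injection, 2.5 mg/kg. Blood drawn at 0–480 min into K2EDTA tubes. Plasma precipitated with acetonitrile containing internal standards, then LC-MS/MS in positive MRM mode. Parameters from non-compartmental analysis.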

[18] = target: Eukaryotic translation initiation factor 4E-binding protein 1 (Homo sapiens) (UniProt Q13541); assay: Inhibition of 4EBP1 phosphorylation at Ser 65 residues in human Mino cells at 10 to 25 uM after 48 hrs by Western blot analysis; type: cell-based
How it was run: (§6)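 MCL cell lines treated with ProTide 48 h. Lysates were protein-quantified, then immunoblotted.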

[19] = target: Eukaryotic translation initiation factor 4E-binding protein 1 (Homo sapiens) (UniProt Q13541); assay: Inhibition of 4EBP1 phosphorylation at Thr 37/46 residues in human Mino cells at 10 to 25 uM after 48 hrs by Western blot analysis; type: cell-based; how it was run: as §6
[20] = Cytotoxicity against human Mino cells assessed as reduction in cell survival at 25 uM after 48 hrs by Annexin V/propidium iodide based flow cytometric analysis
How it was run: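 MCL cell lines exposed to ProTide 48 h, re-dosed daily. Survival read by Annexin V/PI staining on flow cytometry.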

[21] = target: Eukaryotic translation initiation factor 4E (Homo sapiens) (UniProt P06730); assay: Inhibition of eIF4E in human Mino cells assessed as down regulation of c-Myc protein expression at 10 to 25 uM after 48 hrs by Western blot analysis; type: cell-based; how it was run: as §6
[22] = tested on: Mino; assay: Antiproliferative activity against human Mino cells at 25 uM preincubated for 48 hrs followed by thymidine addition measure after 16 hrs by Thymidine incorporation assay; type: functional, cell-based
How it was run: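 MCL cell lines exposed to ProTide 48 h with fresh compound added every day, then thymidine added for a further 16 h. Proliferation read as thymidine incorporation.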

[23] = tested on: Mino; assay: Antiproliferative activity against human Mino cells at […] preincubated for 48 hrs followed by thymidine addition measure after 16 hrs by Thymidine incorporation assay; type: functional, cell-based; how it was run: as §1

T1 sequence (P49773 whole entry): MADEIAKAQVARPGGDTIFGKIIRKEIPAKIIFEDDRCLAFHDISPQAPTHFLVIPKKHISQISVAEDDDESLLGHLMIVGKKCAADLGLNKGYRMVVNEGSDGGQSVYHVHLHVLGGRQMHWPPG
Chain of Eukaryotic translation initiation factor 4E-binding protein 1 (Homo sapiens) (Q13541 whole entry): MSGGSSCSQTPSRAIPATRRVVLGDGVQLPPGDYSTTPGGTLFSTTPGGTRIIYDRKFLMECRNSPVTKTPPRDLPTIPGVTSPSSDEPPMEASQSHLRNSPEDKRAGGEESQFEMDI
Chain of Eukaryotic translation initiation factor 4E (Homo sapiens) (P06730 whole entry): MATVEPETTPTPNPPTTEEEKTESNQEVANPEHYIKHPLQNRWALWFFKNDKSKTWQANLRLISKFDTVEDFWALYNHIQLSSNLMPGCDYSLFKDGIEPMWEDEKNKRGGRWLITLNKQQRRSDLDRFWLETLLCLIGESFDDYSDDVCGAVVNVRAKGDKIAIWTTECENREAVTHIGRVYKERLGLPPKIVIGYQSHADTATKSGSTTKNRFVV

SMILES: C[C@@H]1C[C@H]2[C@@H]3CCC4=CC(=O)C=C[C@]4(C)[C@@]3(F)[C@@H](O)C[C@]2(C)[C@@]1(O)C(=O)CO
- Activity [1]: Active

SMILES: CSCCCOP(=O)(NCCc1c[nH]c2ccccc12)OC[C@H]1O[C@@H](n2c[n+](CCOc3ccc(Cl)cc3)c3c(=O)[nH]c(N)nc32)[C@H](O)[C@@H]1O (some centres undefined)
- half-life at 80 µM [2]: > 60 h

SMILES: CSCCCCOP(=O)(NCCc1c[nH]c2ccccc12)OC[C@H]1O[C@@H](n2c[n+](CCOc3ccc(Cl)cc3)c3c(=O)[nH]c(N)nc32)[C@H](O)[C@@H]1O (some centres undefined)
- half-life at 80 µM [2]: 10.4 h
- half-life at 80 µM [3]: 13 h

SMILES: Nc1nc2c(c(=O)[nH]1)[n+](CCOc1ccc(Cl)cc1)cn2[C@@H]1O[C@H](COP(=O)(O)NCCc2c[nH]c3ccccc23)[C@@H](O)[C@H]1O
- AUC(0-t) at 8 h [4]: 0.147 µg·h/mL
- Drug uptake [5]: 0.163 pmol
- Drug uptake [6]: 1.52 pmol
- Drug uptake [7]: 0.59 pmol
- clearance [8]: 18 L/h/kg
- AUC(0-t) at 8 h [9]: 0.0317 µg·h/mL
- AUC [10]: 13.1 µg·min/mL
- Drug metabolism [11]: 7.49 pmol
- half-life [12]: 2.72 h
- Drug metabolism [13]: 0.523 pmol
- Drug metabolism [14]: 583 ng/mL
- bioavailability [15]: < 1%
- Drug metabolism [16]: 5.23 pmol
- Vd [17]: 70 L/kg

SMILES: C=CC(=O)N1CCC[C@@H](n2nc(-c3ccc(Oc4ccccc4)cc3)c3c(N)ncnc32)C1 [IBRUTINIB]
- inhibition [18]: Active
- inhibition [19]: inactive
- Activity [20]: Non-Toxic
- inhibition [21]: Active
- Activity [22]: inactive

SMILES: COc1cccc2c1C(=O)c1c(O)c3c(c(O)c1C2=O)C[C@@](O)(C(=O)CO)C[C@@H]3O[C@H]1C[C@H](N)[C@H](O)[C@H](C)O1
- Activity [23]: inactive

Reference: ChEMBL document CHEMBL4028857, “Anchimerically Activated ProTides as Inhibitors of Cap-Dependent Translation and Inducers of Chemosensitization in Mantle Cell Lymphoma” (J Med Chem, 2017)
